# Experimental data collected from several papers.
# Lines come from different studies, so protocols differ.
SMILES,tested on,assay,test system,setting,quantity,result
COc1ccc(-c2c(-c3ccc(C#N)c(F)c3)nc(N3CCC(N)CC3)n(C)c2=O)cc1F,TC-32,"cell growth or viability, resazurin",,,IC50,36 µM
C[C@@H]1CN2c3c(cc4c(N5C(=O)OC[C@@H]5C)noc4c3F)CC3(C(=O)NC(=O)NC3=O)[C@H]2[C@H](C)O1,Klebsiella pneumoniae,"microbial growth, broth dilution",ATCC10031,,MIC,0.25 µg/mL
O=c1ccc2nc3ccc(O)cc3oc-2c1,Klebsiella pneumoniae,microbial growth,,24 h,MIC,> 32 µg/mL
COc1ccc(Nc2nn3c(-c4ccccc4)ccnc3c2C(=O)Nc2ccccc2)cc1,Caco-2,"cell growth or viability, MTT",,"25 µg/mL, 48 h, serum-free",viability,56.6%
Cc1c2ccncc2c(C)c2c1[nH]c1ccccc12,Caco-2,"cell growth or viability, SRB",,72 h,GI50,4.91 µM
Oc1c(Br)cc(Br)cc1-c1[nH]c(Br)c(Br)c1Br,Streptococcus pneumoniae,microbial growth,ATCC49619,,MIC,0.04 µM
O=c1ccc2nc3ccc(OCc4ccc([N+](=O)[O-])o4)cc3oc-2c1,Klebsiella pneumoniae,microbial growth,,24 h,MIC,> 32 µg/mL
Oc1c(Cl)cc(Cl)cc1-c1[nH]c(Cl)c(Cl)c1Cl,Streptococcus pneumoniae,microbial growth,ATCC49619,,MIC,0.13 µM
N.N.[Cl][Pt][Cl],A2780,"cell growth or viability, MTT",,,IC50,0.31 µM
